# Screens from PubChem BioAssay.
# PDI turbidity: inhibitors of human PDI, primary screen, biochemical, turbidity, single point, plate reader. Protein disulfide-isomerase (Homo sapiens), P07237. PDI insulin aggregation turbidity, A650, 90 min. inhibition, % at 10 µM. hit rate 0.052% among 350,000. AID 588391, 2011;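 active = mean inhibition across replicates of 30% or more, whatever share of single replicates reach that level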
# ERAP1 HTS inh: human ERAP1 aminopeptidase inhibitors, primary screen, biochemical, single point, plate reader; AID 652197, 2013; hit rate 0.15% among 340,000; Endoplasmic reticulum aminopeptidase 1 (Homo sapiens), Q9NZ08; inhibition, % at 10.7 µM; recombinant ERAP1, Leu-AMC fluorescence, 60 min;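 active = mean replicate inhibition of at least 30%, or all replicates individually reaching that 30% level; inactive = mean below 30% and not every replicate reaching it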
# CAL PDZ FP-1: CAL PDZ peptide-binding inhibitors, primary screen, biochemical, fluorescence polarization, Cer-tagged CAL PDZ, HTS; Golgi-associated PDZ and coiled-coil motif-containing protein (Homo sapiens), Q9HD26; purified CAL PDZ, TMR-peptide fluorescence polarization, 1 h; inhibition, % at 20 µM; hit rate 0.02% among 330,000; AID 504414, 2011;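 active = highest replicate inhibition of at least 40%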
#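 Control set: unlabelled peptide and DMSO controls / Material: purified CerCALP PDZ construct / Timing: 1 h incubation at room temperature before polarization reading / Doses: 20 µM, one dose / Detection: fluorescence polarization (mP)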
# CAL PDZ FP-2: untagged CAL PDZ binding inhibitors, primary screen, biochemical, fluorescence polarization, HTS; hit rate 0.92% among 300,000; Golgi-associated PDZ and coiled-coil motif-containing protein (Homo sapiens), Q9HD26; purified CAL PDZ, TMR-peptide fluorescence polarization, 1 h; AID 602252, 2012; inhibition, % at 24.9 µM;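 active = mean inhibition of at least 30% with at least half of replicates also reaching 30%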
# Rin1-Abl PPI inh: inhibitors of Rin1-Abl protein binding, primary screen, biochemical, TR-FRET | inhibition, % at 7.35 µM | hit rate 0.4% among 360,000 | Tyrosine-protein kinase ABL1 (Homo sapiens) + Ras and Rab interactor 1 (Homo sapiens), … | AID 588664, 2011; in the data active = inhibition above about 5%, passing the limit was not always enough
# ERp5 inh: inhibitors of ERp5-driven insulin aggregation, primary screen, biochemical, turbidity, absorbance 650 nm, single point. 90 min. inhibition, % at 9.99 µM. hit rate 0.05% among 350,000;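 active = mean replicate inhibition above about 25%, with every replicate also reaching it, limit read from the data, passing the limit was not always enough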
# Target sequence (Q15084 whole entry, looked up): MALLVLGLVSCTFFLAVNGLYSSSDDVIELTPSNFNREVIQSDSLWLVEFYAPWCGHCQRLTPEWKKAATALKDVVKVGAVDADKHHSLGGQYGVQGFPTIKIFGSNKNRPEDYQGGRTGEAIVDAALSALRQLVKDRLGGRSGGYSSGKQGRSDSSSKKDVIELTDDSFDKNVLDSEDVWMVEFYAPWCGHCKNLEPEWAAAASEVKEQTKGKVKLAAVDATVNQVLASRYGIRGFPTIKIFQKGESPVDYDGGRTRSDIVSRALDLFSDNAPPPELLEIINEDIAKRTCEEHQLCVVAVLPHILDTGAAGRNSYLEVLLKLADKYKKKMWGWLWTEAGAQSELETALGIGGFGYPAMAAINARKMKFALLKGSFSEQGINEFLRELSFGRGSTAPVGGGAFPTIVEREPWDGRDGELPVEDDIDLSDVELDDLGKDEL
# Rin1 Abl conf: Rin1-Abl binding inhibitor retest, confirmation, biochemical, TR-FRET. shares compounds with Rin1-Abl PPI inh. purified proteins. inhibition, % at 7.35 µM. hit rate 49% among 1,300. AID 602124, 2011
# GFP quencher: GFP fluorescence inhibitors and quenchers, artefact control for Rin1-Abl interaction inhibitor project, biochemical; hit rate 8.5% among 1,300; inhibition, % at 6.75 µM; AID 602125, 2011; shares compounds with Rin1-Abl PPI inh; inhibitors/quenchers counterscreen;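 note: ABL1-eGFP fusion protein alone without its partner RIN1-SBP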
# GFP quench DR: GFP fluorescence inhibitors and quenchers, dose response, artefact control for Rin1-Abl interaction inhibitor project, biochemical | GFP fluorescence interference/quenching counterscreen | IC50, µM | 230 tested, under 10 active | shares compounds with Rin1-Abl PPI inh; call rule not given here;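 note: ABL1-eGFP fusion protein alone without its RIN1 binding partner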
# Numbers stand for hits; i = inactive; nt = no result given; ! = not confirmed by another sample. A selection: hits, their analogues and other compounds. The true share with any hit is near 1.1%. Cut-off read from the data, not from the text of the source, unless noted: active = inhibition above about 6.5%; inactive = the rest.
SMILES,PDI turbidity,ERAP1 HTS inh,CAL PDZ FP-1,CAL PDZ FP-2,Rin1-Abl PPI inh,ERp5 inh,Rin1 Abl conf,GFP quencher,others
CO[C@@H]1CN(C)C(=O)c2cc(NC(C)=O)ccc2OC[C@H](C)NC[C@@H]1C,nt,i,nt,nt,nt,i,nt,nt,
Cc1ccc(S(=O)(=O)N2CCN(C(=O)Cn3cnc4c3c(=O)n(C)c(=O)n4C)CC2)cc1C,i,i,i,i,17,i,19,i,GFP quench DR=i
CN1CCc2cccc3c2[C@H]1Cc1ccc(O)c(O)c1-3,i,i,i,i,16!,i,11,11,
COc1ccc(CN(C)C[C@@H]2Oc3ccc(NS(=O)(=O)c4ccccc4)cc3C(=O)N([C@H](C)CO)C[C@H]2C)cc1,nt,i,nt,nt,nt,i,nt,nt,
C[C@H]1CN([C@@H](C)CO)C(=O)c2cc(NS(=O)(=O)c3ccc(F)cc3)ccc2O[C@@H]1CN(C)Cc1ccccc1,nt,i,nt,nt,nt,i,nt,nt,
Nc1nc(-c2ccc([N+](=O)[O-])cc2)cc(=O)[nH]1,i,i,i,i,13.5,i,11.2,i,
COc1ccc(NC(=O)Nc2ccc3c(c2)C(=O)N([C@@H](C)CO)C[C@@H](C)[C@@H](CN(C)Cc2ccc(C(=O)O)cc2)OCCCC[C@H](C)O3)cc1,nt,i,nt,nt,nt,i,nt,nt,
CCCOC(=O)CCCC[C@H]1SC[C@@H](NC(=O)OC)[C@H]1NC(=O)OC,i,nt,i,i,i,nt,nt,nt,
C[C@H]1CN([C@@H](C)CO)C(=O)Cc2cc(NC(=O)C3CCCCC3)ccc2O[C@H]1CN(C)Cc1ccc(C(F)(F)F)cc1,nt,i,nt,nt,nt,i,nt,nt,
CCn1c(SCc2ccc(C(=O)OC)o2)nnc1-c1c[nH]c2ccccc12,nt,i,i,i,14,i,11,i,
COc1ccc2ncc(S(=O)(=O)c3ccccc3)c(N3CCC4(CC3)OCCO4)c2c1,i,nt,i,i,8.2,nt,i,i,
Cc1csc(NC(=O)c2ccc3ccccc3n2)n1,i,i,i,i,i,i,nt,nt,
O=C(CCN1CCN(c2ccccc2)CC1)N/N=C/c1ccc(O)c(O)c1O,i,i,i,i,19,i,51,13,
NC(=O)C1CCN(C(=O)c2cnn(-c3ccccc3)c2NC(=O)c2cccc(F)c2)CC1,i,i,i,i,23,i,i,i,
CC[C@]12c3[nH]c4ccc(OC)cc4c3CCN1C(=O)C(CC(=O)NC/C=C(\C)CCC=C(C)C)C[C@@H]2C(=O)N1CCN(C(=O)c2ccco2)CC1 (some centres undefined),i,i,i,i,11.3,i,i,i,
COCC#Cc1cnc2c(c1)C(=O)N([C@@H](C)CO)C[C@@H](C)[C@@H](CN(C)C(=O)NC1CCCC1)O2,nt,i,nt,nt,nt,i,nt,nt,
Cc1cc(C)cc(OCc2nnc(SCC(=O)c3ccc(Br)cc3)o2)c1,i,nt,i,i,4.7,nt,i,i,
O=S(=O)(NCC[C@@H]1CC[C@@H](NS(=O)(=O)c2ccccc2Cl)[C@H](CO)O1)c1ccc(F)cc1,nt,i,nt,nt,nt,i,nt,nt,
OCCNc1ncnc2c1ncn2[C@H]1CN(Cc2ccc(-c3ccccc3)cc2)C[C@@H](CO)O1,i,i,nt,nt,24.2,i,27.9,i,GFP quench DR=i
COC(=O)c1ccc(COC(=O)c2ccc(-n3cnnn3)cc2)o1,i,nt,i,i,23,nt,20,i,GFP quench DR=i
COc1ccc(-c2ccc3c(c2)O[C@@H](CN(C)Cc2cccnc2)[C@H](C)CN([C@H](C)CO)S3(=O)=O)cc1,nt,i,nt,nt,nt,i,nt,nt,
Cc1cccc(C(=O)NNC(=O)c2ccc(F)cc2)c1,i,i,i,i,i,i,nt,nt,
O=C(CCN1CCCCC1)N[C@H]1C=C[C@@H](CC(=O)N2CCC(Cc3ccccc3)CC2)O[C@H]1CO,nt,i,nt,nt,nt,i,nt,nt,
COc1ccc(CNC2CCCc3ccccc32)c(OC)c1 (centres undefined),i,i,i,i,6.2,i,i,i,
O=C(COc1ccc(F)cc1)NCC1(N2CCOCC2)CCCCC1,i,i,i,i,11,i,i,i,
SMILES,PDI turbidity,ERAP1 HTS inh,CAL PDZ FP-1,CAL PDZ FP-2,Rin1-Abl PPI inh,ERp5 inh,Rin1 Abl conf,GFP quencher,others
CC(C)COC(=O)N(C)C[C@H]1OCc2cn(nn2)CCCC(=O)N([C@H](C)CO)C[C@H]1C,nt,i,nt,nt,nt,i,nt,nt,
COc1cc(OC)c(-c2c3cc(O)c(=O)cc-3oc3cc(O)c(O)cc23)cc1OC,i,i,i,i,62,i,73,i,GFP quench DR=i
CCC(=O)N(C)C[C@@H]1Oc2cc(-c3ccc(C)cc3)ccc2S(=O)(=O)N([C@@H](C)CO)C[C@H]1C,nt,i,nt,nt,nt,nt,nt,nt,
CC[C@]12c3[nH]c4ccc(OC)cc4c3CCN1C(=O)C(CC(=O)NCCc1ccccn1)C[C@@H]2C(=O)N1CCN(C(=O)c2ccco2)CC1 (some centres undefined),i,nt,i,i,16.0,i,i,i,
O=C(c1ccc(Cl)c(Cl)c1)N1CCC(=O)N(C(COCc2cccc(C(F)(F)F)c2)Cc2ccccc2)CC1 (centres undefined),i,i,i,i,23.4,i,23.9,i,
CN1C(=O)c2cc(NS(C)(=O)=O)ccc2OC[C@H]2O[C@@H](CC(=O)NC3CCCCC3)CC[C@@H]21,nt,i,nt,nt,nt,i,nt,nt,
C[C@H]1CCCCO[C@H](CN(C)Cc2ccc(Cl)c(Cl)c2)[C@@H](C)CN([C@@H](C)CO)C(=O)c2cc(NC(=O)Nc3ccc(F)cc3)ccc2O1,nt,i,nt,nt,nt,i,nt,nt,
CCOC(=O)c1c(-c2ccc(C)s2)csc1NC(=O)c1cccs1,i,nt,i,i,i,nt,nt,nt,
O=C(C[C@@H]1CC[C@@H](NC(=O)Nc2ccc(C(F)(F)F)cc2)[C@H](CO)O1)NCCN1CCCC1,nt,i,nt,nt,nt,i,nt,nt,
O=[N+]([O-])c1ccc2[nH]c(O)c(N=Nc3ccc(F)cc3)c2c1,i,i,i,i,i,i,nt,nt,
CC(C)(C)c1ccc(C(=O)N/N=C/c2ccccn2)cc1,i,i,i,i,i,i,nt,nt,
